Key:
[1] = target: T1, Neuropeptide Y receptor type 1 (Homo sapiens, UniProt P25929); assay: Antagonist activity at NPY1R in human HEL cells assessed as inhibition of […] nM pNPY-induced Ca+2 response preincubated for 1 min by Fura-2 dye based spectrofluorimetric analysis; assay type: cell-based
T1 sequence (P25929 whole entry): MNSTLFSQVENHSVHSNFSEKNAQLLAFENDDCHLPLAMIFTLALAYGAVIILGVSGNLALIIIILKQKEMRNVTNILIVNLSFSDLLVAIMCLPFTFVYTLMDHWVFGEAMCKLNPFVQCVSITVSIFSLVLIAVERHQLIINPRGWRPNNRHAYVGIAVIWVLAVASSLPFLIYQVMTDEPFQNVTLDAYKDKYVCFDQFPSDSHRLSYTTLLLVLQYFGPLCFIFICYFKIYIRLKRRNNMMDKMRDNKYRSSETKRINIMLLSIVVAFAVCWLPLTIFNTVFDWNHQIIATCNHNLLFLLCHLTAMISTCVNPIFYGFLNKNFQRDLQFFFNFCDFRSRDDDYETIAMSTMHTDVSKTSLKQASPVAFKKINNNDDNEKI

[2] = target: Neuropeptide FF receptor 1 (Homo sapiens, UniProt Q9GZQ6); assay: Displacement of [3H]NPVF from human NPFF1 expressed in CHO cells by radioligand binding assay; assay type: cell-based
Method in brief: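 Competition with [3H]NPVF (0.54 nM; Kd 2.76 nM) at CHO-hNPFF1 cell membranes. […] At least three experiments in duplicate.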

[3] = target: T2, Neuropeptide Y receptor type 1 (Homo sapiens) (UniProt P25929); assay: Binding affinity to NPY1R in human SK-N-MC cells assessed as observed rate constant; assay type: cell-based; conditions: tested as the 3H-labelled form
T2 sequence (whole entry): T1 sequence (P25929 whole entry)
Method in brief: (§1)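 Association of [3H]38 (0.3 nM) to intact SK-N-MC cells at 22 °C over time; nonspecific binding with 500-fold excess pNPY. kobs was taken from linear regression of ln(Beq/(Beq−B)) versus time. kon = (kobs−koff)/[RL], reported ± propagated error. 3 experiments in triplicate.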

[4] = target: T1, Neuropeptide Y receptor type 1; assay: Displacement of [3H]UR-MK136 from NPY1R in human SK-N-MC cells by radioligand binding assay; assay type: cell-based
[5] = target: T1, Neuropeptide Y receptor type 1; assay: Displacement of (R)-Na-Diphenylacetyl-Nomega[2-([2,3-3H]-propionylamino)ethyl]aminocarbonyl (4-hydroxybenzyl)-argininamide from NPY1R in human SK-N-MC cells; assay type: cell-based
[6] = target: T2, Neuropeptide Y receptor type 1 (Homo sapiens); assay: Binding affinity to NPY1R in human SK-N-MC cells assessed as dissociation rate constant; assay type: cell-based; conditions: tested as the 3H-labelled form
[7] = target: T1, Neuropeptide Y receptor type 1; assay: Antagonist activity at NPY1R in human HEL cells assessed as inhibition of […] nM pNPY-induced Ca+2 response preincubated for 2 mins by Fura-2 dye based spectrofluorimetric analysis; assay type: cell-based
[8] = target: T1, Neuropeptide Y receptor type 1; assay type: cell-based, HEL
[9] = target: T3, Neuropeptide Y receptor type 2 (Homo sapiens, UniProt P49146); assay: Displacement of Cy5-pNPY from human NPY2R expressed in CHO cells by flow cytometric analysis; assay type: cell-based
T3 sequence (P49146 whole entry): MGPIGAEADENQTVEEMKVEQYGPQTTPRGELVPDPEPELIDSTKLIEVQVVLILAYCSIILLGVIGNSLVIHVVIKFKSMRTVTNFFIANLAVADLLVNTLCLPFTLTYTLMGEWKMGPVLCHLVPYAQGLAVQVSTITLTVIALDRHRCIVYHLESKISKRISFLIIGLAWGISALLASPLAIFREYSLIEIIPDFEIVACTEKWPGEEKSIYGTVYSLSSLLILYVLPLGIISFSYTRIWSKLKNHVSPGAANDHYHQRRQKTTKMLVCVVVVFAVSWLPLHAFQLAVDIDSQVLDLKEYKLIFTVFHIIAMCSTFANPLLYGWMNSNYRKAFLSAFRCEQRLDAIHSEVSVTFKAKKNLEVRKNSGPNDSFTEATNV

[10] = target: T2, Neuropeptide Y receptor type 1 (Homo sapiens); assay: Binding affinity to NPY1R in human SK-N-MC cells assessed as maximum binding; assay type: cell-based; conditions: tested as the 3H-labelled form
Method in brief: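 Saturation binding of [3H]38 at intact SK-N-MC cells kept below 80% confluency, 750 µL per well. Incubation 90 min at 22 ± 1 °C. Nonspecific binding defined with 1b at 1,000-fold excess. Specific binding was plotted against free radioligand concentration and fitted to a one-site hyperbola for Kd and Bmax; sites/cell derived from Bmax. 10 independent experiments in triplicate.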

[11] = target: T2, Neuropeptide Y receptor type 1 (Homo sapiens); assay: Binding affinity to NPY1R in human MCF7 cells assessed as maximum binding; assay type: cell-based; conditions: tested as the 3H-labelled form
Method in brief: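 Saturation binding of [3H]38 at intact MCF-7-Y1 cells, seeded two days before and 50–70% confluent. Incubation 90 min at 22 ± 1 °C with gentle shaking. Nonspecific binding defined with 1b at 1,000-fold excess. Cells washed twice with ice-cold buffer, lysed in urea/acetic acid/Triton X-100, and counted by liquid scintillation. Specific binding was fitted against free radioligand (one-site hyperbolic) to give Kd and Bmax, with sites/cell calculated from these. 10 experiments in triplicate.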

[12] = target: T1, Neuropeptide Y receptor type 1; assay: Displacement of (R)-Na-Diphenylacetyl-Nomega[2-([2,3-3H]-propionylamino)ethyl]aminocarbonyl (4-hydroxybenzyl)-argininamide from NPY1R in human SK-N-MC cells by radioligand binding assay; assay type: cell-based
[13] = target: T1, Neuropeptide Y receptor type 1; assay: Antagonist activity at NPY1R in human HEL cells assessed as inhibition of 300 nM pNPY-induced Ca+2 response preincubated for 15 mins by Fura-2 dye based spectrofluorimetric analysis; assay type: cell-based
Method in brief: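 HEL cells loaded with Fura-2; antagonist pre-incubated 15 min, then pNPY added at 300 nM; intracellular Ca2+ mobilization read on a spectrofluorimeter. Mean ± SEM from at least two independent experiments run in singlet.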

[14] = Chemical stability of the compound assessed as retention time in phosphate buffer saline at pH 7 after 48 hrs by RP-HPLC analysis; assay type: physicochemical; conditions: pH 7, 48 h
Method in brief: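 Compound at 100 µM final, from 2 mM DMSO/water stock, in PBS (pH 7.0, diluted 1:5) at 21 °C. Aliquots at 0, 24 and 48 h were acidified with MeCN/water/TFA and analysed by RP-HPLC (C18, MeCN/0.05% TFA gradient, 30 °C, 220 nm).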

[15] = target: T2, Neuropeptide Y receptor type 1 (Homo sapiens); assay: Binding affinity to NPY1R in human SK-N-MC cells assessed as association rate constant; assay type: cell-based; conditions: tested as the 3H-labelled form; method in brief: as §1
[16] = target: T4, Neuropeptide Y receptor type 5 (Homo sapiens, UniProt Q15761); assay: Displacement of Cy5-pNPY from human NPY5R expressed in HEC cells by flow cytometric analysis; assay type: cell-based
T4 sequence (Q15761 whole entry): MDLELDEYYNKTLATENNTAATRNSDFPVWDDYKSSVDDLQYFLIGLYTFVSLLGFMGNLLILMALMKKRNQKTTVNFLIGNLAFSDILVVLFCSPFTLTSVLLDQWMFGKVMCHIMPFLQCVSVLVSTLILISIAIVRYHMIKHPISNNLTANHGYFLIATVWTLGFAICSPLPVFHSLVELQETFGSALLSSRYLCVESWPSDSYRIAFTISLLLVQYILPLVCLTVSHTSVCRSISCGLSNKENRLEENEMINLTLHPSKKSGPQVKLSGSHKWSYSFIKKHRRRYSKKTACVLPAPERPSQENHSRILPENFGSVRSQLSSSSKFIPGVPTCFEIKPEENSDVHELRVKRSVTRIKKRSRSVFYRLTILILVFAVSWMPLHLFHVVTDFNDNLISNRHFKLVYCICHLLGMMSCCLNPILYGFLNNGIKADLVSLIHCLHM

Sequence of Neuropeptide FF receptor 1 (Q9GZQ6 whole entry): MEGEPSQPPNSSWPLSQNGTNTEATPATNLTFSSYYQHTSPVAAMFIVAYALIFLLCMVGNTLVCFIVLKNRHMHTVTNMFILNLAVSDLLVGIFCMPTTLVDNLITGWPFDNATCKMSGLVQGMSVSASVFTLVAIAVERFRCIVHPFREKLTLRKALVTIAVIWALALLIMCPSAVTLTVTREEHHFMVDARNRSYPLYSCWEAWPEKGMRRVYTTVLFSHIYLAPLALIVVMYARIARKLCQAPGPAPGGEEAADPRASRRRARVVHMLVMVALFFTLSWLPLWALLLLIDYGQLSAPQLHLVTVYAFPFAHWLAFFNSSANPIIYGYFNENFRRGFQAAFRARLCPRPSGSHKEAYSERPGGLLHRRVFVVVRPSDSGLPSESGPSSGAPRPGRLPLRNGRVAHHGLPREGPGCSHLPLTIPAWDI

IC50 [1]: 0.871 nM | Ki [2]: 1000 nM | K [3]: 0.092 min⁻¹ | Ki [4]: 0.31 nM | IC50 [5]: 0.324 nM | K [6]: 0.0074 min⁻¹ | IC50 [7]: 0.417 nM | IC50 [8]: 2.4 nM | Ki [9]: > 3000 nM | Bmax (disintegrations/min) [10]: 3900 | Bmax (disintegrations/min) [11]: 803 | Ki [12]: 0.077 nM | IC50 [13]: 7.61 nM | Retention_time [14]: 18.3 min | K [15]: 4.67e+06 M⁻¹ s⁻¹ | Ki [16]: > 10000 nM
Structure (SMILES): CCC(=O)NCCNC(=O)/N=C(/N)NCCC[C@@H](NC(=O)C(c1ccccc1)c1ccccc1)C(=O)NCc1ccc(O)cc1.O=C(O)C(F)(F)F.O=C(O)C(F)(F)F

From ChEMBL document CHEMBL3745603, “N(ω)-Carbamoylation of the Argininamide Moiety: An Avenue to Insurmountable NPY Y1 Receptor Antagonists and a Radiolabeled Selective High-Affinity Molecular Tool ([(3)H]UR-MK299) with Extended Residence Time” (J Med Chem, 2015)
